The results in this text go back to ChEMBL document CHEMBL3400072, “Synthesis, biological evaluation and docking analysis of a new series of methylsulfonyl and sulfamoyl acetamides and ethyl acetates as potent COX-2 inhibitors” (Bioorg Med Chem, 2015).

Assay [1] relates to Mus musculus. Description: Analgesic activity in Swiss albino mouse model assessed as reduction of acetic acid-induced writhes at 3 mg/kg, po administered 30 mins prior to acetic acid challenge measured after 5 mins for 10 mins relative to vehicle-treated control. Type of assay: functional. Further details: scale not given: the % may be the effect or the level left. In outline:
(§1)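 Male Swiss albino mice (23–25 g), standard diet and water ad libitum, 23 °C, 12 h light/dark cycle. Oral dosing (1–40 mg/kg range), with carboxymethylcellulose (CMC) as vehicle, 30 min before ip injection of 0.6% acetic acid (10 mL/kg). Stretching movements counted for 10 min, beginning 5 min after acetic acid. Results given as writhe count and % reduction versus vehicle-treated mice.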

For assay [2], the target named is T1, Prostaglandin G/H synthase 2 (Homo sapiens) (UniProt P35354).
T1 sequence (whole entry): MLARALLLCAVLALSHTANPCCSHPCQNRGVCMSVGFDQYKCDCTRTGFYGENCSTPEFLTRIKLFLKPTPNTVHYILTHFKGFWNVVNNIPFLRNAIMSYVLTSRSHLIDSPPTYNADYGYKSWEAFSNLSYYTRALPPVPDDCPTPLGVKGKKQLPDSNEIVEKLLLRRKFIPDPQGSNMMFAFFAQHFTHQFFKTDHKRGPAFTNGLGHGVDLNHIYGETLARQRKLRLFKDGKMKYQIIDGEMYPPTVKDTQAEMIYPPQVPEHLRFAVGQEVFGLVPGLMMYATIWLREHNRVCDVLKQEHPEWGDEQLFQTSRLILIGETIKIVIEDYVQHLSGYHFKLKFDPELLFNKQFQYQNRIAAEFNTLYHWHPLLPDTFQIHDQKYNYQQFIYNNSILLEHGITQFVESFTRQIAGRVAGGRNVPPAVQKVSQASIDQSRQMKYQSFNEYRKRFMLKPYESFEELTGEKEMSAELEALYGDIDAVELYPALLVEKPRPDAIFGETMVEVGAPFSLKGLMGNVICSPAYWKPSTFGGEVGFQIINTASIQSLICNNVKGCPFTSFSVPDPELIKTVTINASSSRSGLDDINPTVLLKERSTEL
The settings on record: at 10 µM.

Assay [3] concerns Mus musculus. In words: Analgesic activity in Swiss albino mouse model assessed as reduction of acetic acid-induced writhes at 10 mg/kg, po administered 30 mins prior to acetic acid challenge measured after 5 mins for 10 mins relative to vehicle-treated control. Type of assay: functional. Further details: scale not given: the % may be the effect or the level left. An outline of the steps: as §1

Assay [4] has as its target T2, Prostaglandin G/H synthase 1 (Ovis aries) (UniProt P05979).
T2 sequence (whole entry): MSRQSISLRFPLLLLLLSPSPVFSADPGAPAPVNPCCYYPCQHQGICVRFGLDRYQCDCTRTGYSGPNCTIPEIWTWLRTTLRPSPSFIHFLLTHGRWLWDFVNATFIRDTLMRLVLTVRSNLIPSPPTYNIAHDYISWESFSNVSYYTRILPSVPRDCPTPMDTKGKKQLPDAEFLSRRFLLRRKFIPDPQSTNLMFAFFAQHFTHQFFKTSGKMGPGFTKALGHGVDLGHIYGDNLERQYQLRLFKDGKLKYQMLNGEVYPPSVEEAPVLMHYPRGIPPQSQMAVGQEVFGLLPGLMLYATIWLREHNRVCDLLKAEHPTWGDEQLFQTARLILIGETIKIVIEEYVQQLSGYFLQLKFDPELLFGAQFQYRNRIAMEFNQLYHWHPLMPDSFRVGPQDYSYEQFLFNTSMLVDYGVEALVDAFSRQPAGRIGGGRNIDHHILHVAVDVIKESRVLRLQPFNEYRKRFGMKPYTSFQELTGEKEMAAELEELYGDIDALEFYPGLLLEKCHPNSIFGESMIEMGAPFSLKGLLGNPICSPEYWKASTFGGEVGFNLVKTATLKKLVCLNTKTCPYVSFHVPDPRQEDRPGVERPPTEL
The settings on record: at 10 µM.

Assay [5] deals with T3, Prostaglandin G/H synthase 2 (Homo sapiens, UniProt P35354).
T3 sequence (P35354 whole entry): T1 sequence (whole entry)
Description: Inhibition of human recombinant COX2 using […] as substrate after 10 mins by EIA.

Assay [6] has as its system Mus musculus. Description: Analgesic activity in Swiss albino mouse model assessed as reduction of acetic acid-induced writhes at 30 mg/kg, po administered 30 mins prior to acetic acid challenge measured after 5 mins for 10 mins relative to vehicle-treated control. Type of assay: functional. Further details: scale not given: the % may be the effect or the level left. In outline:
as §1

Assay [7] has as its system Mus musculus. Description: Analgesic activity in po dosed Swiss albino mouse model assessed as reduction of acetic acid-induced writhes administered 30 mins prior to acetic acid challenge measured after 5 mins for 10 mins relative to vehicle-treated control. Type of assay: functional, organism-based. In outline:
as §1

The test system of assay [8] is Mus musculus. In words: Analgesic activity in Swiss albino mouse model assessed as reduction of acetic acid-induced writhes at 20 mg/kg, po administered 30 mins prior to acetic acid challenge measured after 5 mins for 10 mins relative to vehicle-treated control. Type of assay: functional. Further details: scale not given: the % may be the effect or the level left. An outline of the steps: as §1

Assay [9] deals with Mus musculus. In words: Analgesic activity in Swiss albino mouse model assessed as reduction of acetic acid-induced writhes at 40 mg/kg, po administered 30 mins prior to acetic acid challenge measured after 5 mins for 10 mins relative to vehicle-treated control. Type of assay: functional. Further details: scale not given: the % may be the effect or the level left. In outline:
as §1

Calls of active or inactive are those of the source. No cut-off for these calls is given here.

In the case of `CCCNC(=O)Cc1cc(-c2ccc(S(C)(=O)=O)cc2)n(-c2ccc(F)cc2)c1C`, the Activity stood at 10.2% in the assay on Mus musculus [1] and 29.9% in the assay with Mus musculus [3]. The compound also had an inhibition in assay [2] of 65%.
In the case of `Cc1c(CC(=O)NC(C)C)cc(-c2ccc(S(C)(=O)=O)cc2)n1-c1ccc(F)cc1`, the inhibition is 95% in assay [2] and 36% in assay [4]. Also, the IC50 in [5] amounted to 4.91 µM. For the same compound, the Activity worked out at 12.2% with Mus musculus [3] and 48.7% in the assay on Mus musculus [6].
Regarding `CCCNC(=O)Cc1cc(-c2ccc(S(C)(=O)=O)cc2)n(-c2cccc(F)c2)c1C`, in assay [2], the inhibition is 43%. The Activity in the assay with Mus musculus [3] is 12.2%; in the assay on Mus musculus [6], 9.9%.
In turn, `CCCNC(=O)Cc1cc(-c2ccc(S(N)(=O)=O)cc2)n(-c2cccc(F)c2)c1C` gave an inhibition in assay [2] of 96%. Also, the inhibition result in [4] was “inactive”. In assay [5], the half-inhibitory concentration (IC50) came to 5.78 µM. Besides, the Activity in the assay on Mus musculus [6] worked out at 12.2%.
Take `CCCNC(=O)Cc1cc(-c2ccc(S(N)(=O)=O)cc2)n(-c2ccc(F)cc2)c1C`: the Activity with Mus musculus [1] was determined as 3.9%; in the assay on Mus musculus [3] it was 8.3%; in the assay on Mus musculus [6] it was 39.1%. For the same compound, the inhibition in assay [2] came out at 62%.
In assay [2], `Cc1c(CC(=O)O)cc(-c2ccc(S(N)(=O)=O)cc2)n1-c1cccc(F)c1` yielded an inhibition of 65%. In the assay with Mus musculus [3], the Activity is given as 9.5%.
As for `Cc1ccc(-c2cc(C(F)(F)F)nn2-c2ccc(S(N)(=O)=O)cc2)cc1` [CELECOXIB], in the assay with Mus musculus [3], the Activity is 57.4%.
Turning to `Cc1c(CC(=O)NC(C)C)cc(-c2ccc(S(C)(=O)=O)cc2)n1-c1cccc(F)c1`, in assay [2], the inhibition was found to be 74%. Besides, the half-maximal inhibitory concentration (IC50) in assay [5] amounted to 7 µM. The Activity with Mus musculus [3] came out at 3.6%; in the assay on Mus musculus [6], 25.3%.
`Cc1c(CC(=O)NC(C)C)cc(-c2ccc(S(N)(=O)=O)cc2)n1-c1cccc(F)c1`: the Activity with Mus musculus [1] came out at 11.5%; in the assay on Mus musculus [3], 29.3%; in the assay with Mus musculus [6], 31.6%. The inhibition in assay [2] was 49%.
With `CCOC(=O)Cc1cc(-c2ccc(S(N)(=O)=O)cc2)n(-c2ccc(F)cc2)c1C`, the Activity entry is “Dose-dependent effect” with Mus musculus [7], 24.8% in the assay on Mus musculus [8], 10.4% in the assay with Mus musculus [3] and 62.3% with Mus musculus [9]. For the same compound, the inhibition in assay [2] is 82%. For the same compound, the inhibition entry in assay [4] was “inactive”. In addition, the half-maximal inhibitory concentration (IC50) in assay [5] worked out at 1.07 µM.
Consider `Cc1c(CC(=O)O)cc(-c2ccc(S(N)(=O)=O)cc2)n1-c1ccc(F)cc1`, for which the Activity was 33.1% with Mus musculus [8], 16.9% in the assay on Mus musculus [3] and 49.1% in the assay on Mus musculus [9]. Besides, in [2], the inhibition was determined as 65%.
In assay [2], `CCOC(=O)Cc1cc(-c2ccc(S(N)(=O)=O)cc2)n(-c2cccc(F)c2)c1C` registered an inhibition of 89%. Moreover, the inhibition result in [4] is “inactive”. The half-inhibitory concentration (IC50) in [5] was 0.92 µM. The values for the Activity in the assay on Mus musculus [3] and with Mus musculus [6] were 26% and 33.5%, respectively.
In the case of `Cc1c(CC(=O)NC(C)C)cc(-c2ccc(S(N)(=O)=O)cc2)n1-c1ccc(F)cc1`, the Activity in the assay with Mus musculus [1] is given as 16.1%; in the assay with Mus musculus [3], 36.5%; with Mus musculus [6] it was 43.7%. In assay [2], this compound displayed an inhibition of 48%.
